Results from article PMC9279720 (Acta Pharmaceutica Sinica. B, 2021).

Experiments:
HCMV ADCREGFP [1] = assay: HCMV replication assay; format: cell-based, Human cytomegalovirus (HCMV); details: for SI (selectivity index, CC50/EC50): CC50 (HFF) / EC50 (HCMV); for Antiviral activity/potency in words: concentrations up to 50 μmol/L
Cell viability assay = format: cell-based; details: human, HFF cells (no virus)
pUL89-C = biological target: T1, pUL89-C (Human cytomegalovirus, UniProt P16732); assay: In vitro pUL89-C endonuclease assay; format: biochemical, HCMV; details: read-out: Endonuclease inhibition (%) at 20 μmol/L
T1 sequence (P16732 418-674 limits assumed): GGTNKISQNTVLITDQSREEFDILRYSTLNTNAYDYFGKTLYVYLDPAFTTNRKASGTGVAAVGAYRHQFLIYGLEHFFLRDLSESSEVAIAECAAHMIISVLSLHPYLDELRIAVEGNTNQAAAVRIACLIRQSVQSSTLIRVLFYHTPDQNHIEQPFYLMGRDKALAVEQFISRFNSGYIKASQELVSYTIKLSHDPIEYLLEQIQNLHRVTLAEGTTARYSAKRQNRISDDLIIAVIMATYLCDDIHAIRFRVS

HFF cells = assay: Cell viability assay; format: cell-based; details: for Cytotoxicity in words: HFFs
HCMV ADCREGFP [2] = assay: Time of addition assay; format: cell-based, Human cytomegalovirus (HCMV); details: 5 × EC50, added at indicated times post infection
Procedure, shortened: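 HFFs seeded at 1.75 × 10^4 cells/well, grown 24 h in DMEM/10% FBS/1% P/S, then inoculated at MOI 0.01. Cells were held in DMEM with 5% FBS, 1% P/S and 0.5% DMSO until compound was added. GFP intensity was read after lysis; triplicate-well means were normalized to DMSO.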

HCMV ADCREGFP [3] = assay: Compound withdrawal assay; format: cell-based, Human cytomegalovirus (HCMV); details: 5 × EC50, removed at indicated times, read at 168 h
Procedure, shortened: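 HFFs in DMEM/5% FBS, inoculated with the virus at MOI 0.01 for 2 h before compound or 0.5% DMSO was added. At each withdrawal time, wells were washed twice in PBS and refed with 0.5% DMSO medium. Cells were lysed in Tris/DTT/Triton buffer and GFP read at ex/em 495/515 nm. Triplicate-well means.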

[4] = Plasma stability assay, human plasma; format: in vitro ADME; details: for half-life at 1 μmol/L: human, plasma, pH 7.4; for Plasma stability in words: species not told apart in the sentence (human and mouse in Table 3)
Procedure, shortened: (§1)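 Test compound (1 μmol/L final) incubated at 37 °C in human or CD-1 mouse plasma diluted to 80% with 0.1 mol/L potassium phosphate, pH 7.4. Aliquots taken at time points up to […], quenched with acetonitrile/0.1% formic acid and centrifuged at 4 °C. Percent remaining and half-life determined by LC/MS/MS.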

[5] = Plasma stability assay, mouse plasma; format: in vitro ADME, mouse (CD-1); details: CD-1, mouse, pH 7.4
Procedure, shortened: as §1

[6] = Microsomal stability assay, human liver microsomes; format: in vitro ADME; details: for half-life at 1 μmol/L: human, liver microsomes, pH 7.4; for Microsomal stability in words: species not told apart in the sentence (human and mouse in Table 3)
Procedure, shortened: (§2)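 Test compound (1 μmol/L final) incubated at 37 °C with liver microsomes (human or CD-1 mouse; 0.5 mg/mL protein) and 1 mmol/L MgCl2 in 0.1 mol/L potassium phosphate, pH 7.4. Reaction started with NADPH (1 mmol/L final); a no-NADPH control and a verapamil positive control were run alongside. Samples taken up to 60 min and quenched in acetonitrile/0.1% formic acid. Half-life determined by LC/MS/MS.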

[7] = Microsomal stability assay, mouse liver microsomes; format: in vitro ADME; details: CD-1, mouse, pH 7.4
Procedure, shortened: as §2

[8] = Parallel artificial membrane permeability assay; format: in vitro ADME; details: for Papp at 5 h, 2 μmol/L: PAMPA
Procedure, shortened: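 Pre-coated lipid PAMPA plate system. Donor wells held test compound at 2 μmol/L in DPBS; acceptor wells held blank DPBS. Incubated 5 h at 25 °C without agitation. Donor and acceptor concentrations measured by LC/MS/MS. Pe calculated from an equilibrium-concentration equation (filter area 0.3 cm2). Compounds classed as high or low permeability at a cutoff of 1.5 × 10−6 cm/s.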

Row | Structure (SMILES) | SI (selectivity index, CC50/EC50) (HCMV ADCREGFP [1]) | CC50 at 168 h (Cell viability assay) | inhibition at 20 µM (pUL89-C) | other results
1 | Nc1nc(O)c2ncn(COC(CO)CO)c2n1 [Compound 1, ganciclovir, reference compound] | >50 | > 50 µM |  | 
2 | O=C(NCc1ccc(F)cc1)c1cn(Cc2ccc(F)cc2)cc(O)c1=O [Compound 8b] | 8.2 | 6.4 ± 3.7 µM | 7% | 
3 | O=C(NCc1ccccc1)c1cn(Cc2ccc(F)cc2)cc(O)c1=O [Compound 8d] | 4.7 | 7.1 ± 6.4 µM | 9% | 
4 | O=C(NCc1ccccc1F)c1cn(Cc2ccc(F)cc2)cc(O)c1=O [Compound 8e] | 3.6 | 5.8 ± 2.1 µM | 6% | 
5 | O=C(NCc1cccc(F)c1)c1cn(Cc2ccc(F)cc2)cc(O)c1=O [Compound 8f] | 4.0 | 3.9 ± 1.8 µM | 7% | 
6 | O=C(NCc1ccc(Cl)cc1F)c1cn(Cc2ccc(F)cc2)cc(O)c1=O [Compound 8k] | 4.4 | 2.4 ± 0.07 µM | 14% | 
7 | O=C(NCc1ccc(F)c(Cl)c1)c1cn(Cc2ccc(F)cc2)cc(O)c1=O [Compound 8n] | 6.3 | 3.9 ± 2.3 µM | 5% | 
8 | O=C(NCc1c(F)cccc1Cl)c1cn(Cc2ccc(F)cc2)cc(O)c1=O [Compound 8p] |  |  | 5% | viability at 168 h, 50 μmol/L (Cell viability assay): ~50%; Cytotoxicity in words (HFF cells): cytostatic but not a cytotoxic effect; Metabolic activity compared to DMSO (MTS assay) (HFF cells; across all compound concentrations 0.2–50 μmol/L): approximately 50%
9 | O=C(NCc1ccc(Br)cc1F)c1cn(Cc2ccc(F)cc2)cc(O)c1=O [Compound 8q] | >41 | > 25 µM | 9% | 
10 | N#Cc1ccc(CNC(=O)c2cn(Cc3ccc(F)cc3)cc(O)c2=O)c(F)c1 [Compound 8r] | >42 | > 50 µM | 5% | 
11 | Cc1cc(CNC(=O)c2cn(Cc3ccc(F)cc3)cc(O)c2=O)ccc1F [Compound 8s] | 10 | 10 ± 5.4 µM | 6% | 
12 | O=C(NCc1ccc(C(F)(F)F)cc1F)c1cn(Cc2ccc(F)cc2)cc(O)c1=O [Compound 8u] | >46 | > 25 µM | 3% | 
13 | O=C(NCc1cc(F)c(F)cc1F)c1cn(Cc2ccc(F)cc2)cc(O)c1=O [Compound 8v] | 8.1 | 5.7 ± 2 µM | 5% | 
14 | O=C(Nc1ccc(F)cc1)c1cn(Cc2ccc(F)cc2)cc(O)c1=O [Compound 9b] | 6.4 | 5.6 ± 1.3 µM | 9% | 
15 | CC1(C)OB(c2ccc(NC(=O)c3cn(Cc4ccc(F)cc4)cc(O)c3=O)cc2)OC1(C)C [Compound 9c] | >17 | > 50 µM | 7% | Antiviral activity/potency in words (HCMV ADCREGFP [1]): decreased potency; Cytotoxicity in words (HFF cells): no cytotoxicity
16 | CC(NC(=O)c1cn(Cc2ccc(F)cc2)cc(O)c1=O)c1ccc(F)cc1F (centres unmarked) [Compound 10] | >94 | > 50 µM | 5% | 
17 | CN(Cc1ccc(F)cc1F)C(=O)c1cn(Cc2ccc(F)cc2)cc(O)c1=O [Compound 11] | 8.6 | 12 ± 4.9 µM | 6% | 
18 | O=C(NCCc1ccc(F)cc1F)c1cn(Cc2ccc(F)cc2)cc(O)c1=O [Compound 12] | >116 | > 50 µM | 10% | Time of addition, result in words (HCMV ADCREGFP [2]): inhibit viral replication at a stage between when GCV and LTV are active; Compound withdrawal, result in words (HCMV ADCREGFP [3]): inhibit a step in viral replication between LTV and GCV; half-life at 1 μmol/L [4]: > 24 h; Plasma stability in words [4]: excellent; half-life at 1 μmol/L [5]: > 24 h; half-life at 1 μmol/L [6]: 0.668 ± 0.03 h; Microsomal stability in words [6]: good; half-life at 1 μmol/L [7]: 0.433 ± 0.0167 h; PAMPA permeability class [8]: high permeability; Papp at 5 h, 2 μmol/L [8]: 4.5 ± 0.9 ×10⁻⁶ cm/s
19 | O=C(NCc1ccc(F)cc1F)c1cn(Cc2ccccc2)cc(O)c1=O [Compound 13] | >50 | > 50 µM | 6% | Time of addition, result in words (HCMV ADCREGFP [2]): active similar to, or possibly later than, LTV; Compound withdrawal, result in words (HCMV ADCREGFP [3]): viral replication recovered similarly to GCV; half-life at 1 μmol/L [4]: > 24 h; Plasma stability in words [4]: excellent; half-life at 1 μmol/L [5]: > 24 h; half-life at 1 μmol/L [6]: 1.7 ± 0.197 h; Microsomal stability in words [6]: good; half-life at 1 μmol/L [7]: 0.895 ± 0.00667 h; PAMPA permeability class [8]: high permeability; Papp at 5 h, 2 μmol/L [8]: 9.1 ± 1.1 ×10⁻⁶ cm/s
20 | O=C(NCc1ccc(F)cc1F)c1cn(C2CC2)cc(O)c1=O [Compound 14] | >5.2 | > 25 µM | 7% | 
21 | O=C(NCc1ccc(F)cc1F)c1c[nH]cc(O)c1=O [Compound 15] | >6.3 | > 50 µM | 7% | 
22 | O=C(NCc1ccc(F)cc1F)c1cn(Cc2ccc(F)cc2)ccc1=O [Compound 17] | >7.6 | > 50 µM | 5% | 
23 | CCOC(=O)c1cn(Cc2ccc(F)cc2)ccc1=O [Compound 42] |  | > 50 µM | 7% | Antiviral activity/potency in words (HCMV ADCREGFP [1]): no antiviral activity
24 | COc1cccc(N2CCN(C3=Nc4c(F)cccc4[C@H](CC(=O)O)N3c3cc(C(F)(F)F)ccc3OC)CC2)c1 [LTV, letermovir, reference compound] |  |  |  | Compound withdrawal, result in words (HCMV ADCREGFP [3]): the viral infection rebounded quickly compared to GCV
